Experiment [1] has as its system Streptococcus sanguinis. In words: Antibacterial activity against Streptococcus sanguinis ATCC 10556 after 24 hrs by broth microdilution method. The conditions noted are these: ATCC 10556, 24 h. A general note: In broth dilution the organism is exposed to a series of concentrations in liquid medium.
Experiment [2] concerns Streptococcus mutans. In words: Antibacterial activity against Streptococcus mutans ATCC 25175 assessed as 280 nm absorbing material release at 2 time MIC after 60 mins by spectrophotometric analysis. In kind it is functional, organism-based. In short, it runs like this: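 S. mutans prepared in 50 mmol/l phosphate pH 7.1 (~1 × 10^9 cfu/ml) was exposed to compound at 2 × MIC for 60 min at 37 °C. Supernatant taken after centrifugation (10,000 g, 10 min) and read at A280. Release is expressed as % of a total-release control made by lysozyme treatment (100 µg/ml, 60 min, 37 °C) plus sonication.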

For experiment [3], the system named is Streptococcus mutans. In words: Antibacterial activity against Streptococcus mutans ATCC 25175 after 24 hrs by broth microdilution method. Particulars: ATCC 25175, 24 h.
Experiment [4] concerns Streptococcus mutans. In words: Antibacterial activity against Streptococcus mutans ATCC 25175 after 48 hrs by broth microdilution method. The experiment is classed as functional. The conditions noted are these: ATCC 25175, 48 h.
In experiment [5] the test system is Streptococcus mutans. In words: Antibacterial activity against Streptococcus mutans ATCC 25175 assessed as decrease in cell viability at 2 time MIC after 60 mins by serial dilution method relative to control. The experiment is classed as functional. In short, it runs like this: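 S. mutans suspension from an 18 h culture (~1 × 10^9 cfu/ml) diluted 1:20 into phosphate buffer containing compound at 2 × MIC. Incubated 60 min at 37 °C, then serially diluted in saline and plated on BHI agar. Colonies counted after 48 h at 37 °C in 5% CO2; viability given as CFU/ml relative to untreated cells.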

In experiment [6] the test system is Streptococcus mutans. In words: Antibacterial activity against Streptococcus mutans ATCC 25175 assessed as inhibition of biofilm formation after 18 hrs. The experiment is classed as functional. The gist of the method: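 Single-species S. mutans biofilm grown in flat-bottom polystyrene wells, BHI with 2% sucrose, 6 × 10^7 cfu/ml final, compound twofold 0.12–128 µg/ml, 18 h at 37 °C in 5% CO2. Wells rinsed with PBS pH 7.2, methanol-fixed, stained with 0.1% crystal violet, eluted in 95% ethanol, A595 read. % inhibition relative to untreated control; MBIC50 is the lowest concentration giving ≥50% inhibition.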

Experiment [7] has as its system Porphyromonas gingivalis. In words: Antibacterial activity against Porphyromonas gingivalis ATCC 33277 after 48 hrs by broth microdilution method. The conditions noted are these: ATCC 33277, 48 h. In kind it is functional. The gist of the method: (§1)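 Broth microdilution MIC for obligate anaerobes, run in their growth media (Wilkins–Chalgren for F. nucleatum and P. intermedia; supplemented Todd Hewitt broth for P. gingivalis). Inoculum suspended in Brucella broth, final 5 × 10^6 cfu/ml. Twofold dilutions, final 0.12–128 µg/ml. Incubated anaerobically (90% N2/5% H2/5% CO2) at 37 °C for 48 h; MIC is the lowest concentration without turbidity.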

Experiment [8] deals with Actinomyces viscosus. In words: Antibacterial activity against Actinomyces viscosus ATCC 15987 after 48 hrs by broth microdilution method. In kind it is functional. The conditions noted are these: ATCC 15987, 48 h.
Experiment [9] has as its system Streptococcus mutans. In words: Antibacterial activity against Streptococcus mutans ATCC 25175 assessed as increase of cell membrane permeability at 2 time MIC after 60 mins propidium iodide staining by flow cytometry. The experiment is classed as functional, organism-based. The gist of the method:
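Overnight BHI culture of S. mutans washed into 50 mmol/l sodium phosphate pH 7.1 (~1 × 10^9 cfu/ml), diluted 1:20 into buffer with compound at 2 × MIC. Incubated 60 min at room temperature; aliquots diluted in buffer and stained with propidium iodide at 10 µg/ml final on ice. The percentage of PI-stained cells was measured by flow cytometry.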
In general terms: In flow cytometry, cells or beads pass a laser one at a time.

For experiment [10], the system named is Streptococcus sanguinis. In words: Antibacterial activity against Streptococcus sanguinis ATCC 10556 after 48 hrs by broth microdilution method. The experiment is classed as functional. Particulars: ATCC 10556, 48 h.
The test system of experiment [11] is Fusobacterium nucleatum. In words: Antibacterial activity against Fusobacterium nucleatum ATCC 10953 after 48 hrs by broth microdilution method. The conditions noted are these: ATCC 10953, 48 h. In kind it is functional. In short, it runs like this:
as §1

Experiment [12] relates to Actinomyces viscosus. In words: Antibacterial activity against Actinomyces viscosus ATCC 15987 after 24 hrs by broth microdilution method. Particulars: ATCC 15987, 24 h.
The subject of experiment [13] is Prevotella intermedia. In words: Antibacterial activity against Prevotella intermedia ATCC 25611 after 48 hrs by broth microdilution method. In kind it is functional. Particulars: ATCC 25611, 48 h. In short, it runs like this:
as §1

Experiment [14] relates to Streptococcus mutans. In words: Ratio of compound MBIC50 to bakuchiol MBIC50 for Streptococcus mutans ATCC 25175. In kind it is functional. The gist of the method: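 MBIC50 from crystal-violet S. mutans biofilm assay (BHI + 2% sucrose, 18 h, 37 °C, 5% CO2, A595 read) for each compound, divided by the bakuchiol MBIC50 from the same assay.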
Experiment [15] relates to Streptococcus sanguinis. In words: Ratio of compound MIC to bakuchiol MIC for Streptococcus sanguinis ATCC 10556. The experiment is classed as functional.
Experiment [16] has as its system Porphyromonas gingivalis. In words: Ratio of compound MIC to bakuchiol MIC for Porphyromonas gingivalis ATCC 33277. In kind it is functional.
Experiment [17] deals with Fusobacterium nucleatum. In words: Ratio of compound MIC to bakuchiol MIC for sFusobacterium nucleatum ATCC 10953. The experiment is classed as functional.
Experiment [18] deals with Streptococcus mutans. In words: Ratio of compound MIC to bakuchiol MIC for Streptococcus mutans ATCC 25175. The experiment is classed as functional.
In experiment [19] the test system is Prevotella intermedia. In words: Ratio of compound MIC to bakuchiol MIC for Prevotella intermedia ATCC 25611. The experiment is classed as functional.
The subject of experiment [20] is Actinomyces viscosus. In words: Ratio of compound MIC to bakuchiol MIC for Actinomyces viscosus ATCC 15987. In kind it is functional.

Structures are written as SMILES. ≈ marks a conversion by molar mass, not a printed value. Calls of active or inactive are those of the source. A value given as a limit tells only on which side of the number the result lay.

What is called MIC is the least concentration at which growth counts as inhibited. Low readings indicate a more susceptible organism, high ones a less susceptible organism. One may read the MBC as the smallest concentration meeting the test's criterion for killing. The low end stands for more potent killing, the high end for less potent killing.

Take `C=C[C@@](C)(/C=C/c1ccc(O)cc1)CCC=C(C)C` [BAKUCHIOL]: the MIC in the experiment with Streptococcus sanguinis [1] is 1 µg/mL (≈ 3.9 µM); against Streptococcus mutans [3], 1 µg/mL (≈ 3.9 µM); in the experiment on Porphyromonas gingivalis [7] it was 1 µg/mL (≈ 3.9 µM); against Fusobacterium nucleatum [11] it was 32 µg/mL (≈ 125 µM); in the experiment on Actinomyces viscosus [12] it was 1 µg/mL (≈ 3.9 µM); with Prevotella intermedia [13], 1 µg/mL (≈ 3.9 µM). Moreover, the outcome in the experiment on Streptococcus mutans [2] and with Streptococcus mutans [9] was Active. Besides, the minimal bactericidal concentration (MBC) in the experiment with Streptococcus mutans [4] is 2 µg/mL (≈ 7.8 µM); against Porphyromonas gingivalis [7] it was 1 µg/mL (≈ 3.9 µM); against Actinomyces viscosus [8], 2 µg/mL (≈ 7.8 µM); against Streptococcus sanguinis [10], 2 µg/mL (≈ 7.8 µM); with Fusobacterium nucleatum [11], 64 µg/mL (≈ 250 µM); in the experiment on Prevotella intermedia [13], 2 µg/mL (≈ 7.8 µM). In addition, in the experiment on Streptococcus mutans [5], the Activity is reported as more than 80%. In addition, in the experiment on Streptococcus mutans [6], the MBIC50 is 4 µg/mL.

In the case of `CC(C)=CCC[C@](C)(/C=C/c1ccc(O)cc1)/C=C/c1ccc(F)cc1`, the Ratio with Streptococcus mutans [14] was 2. For the same molecule, the minimal inhibitory concentration (MIC) with Streptococcus sanguinis [1] is 4 µg/mL (≈ 11.4 µM); in the experiment on Streptococcus mutans [3] it was 4 µg/mL (≈ 11.4 µM); in the experiment with Porphyromonas gingivalis [7], 2 µg/mL (≈ 5.71 µM); with Fusobacterium nucleatum [11] it was more than 128 µg/mL; against Actinomyces viscosus [12], 4 µg/mL (≈ 11.4 µM); against Prevotella intermedia [13], 2 µg/mL (≈ 5.71 µM). Further, the MBC was 4 µg/mL (≈ 11.4 µM) in the experiment with Streptococcus mutans [4]; 4 µg/mL (≈ 11.4 µM) in the experiment on Porphyromonas gingivalis [7]; 8 µg/mL (≈ 22.8 µM) against Actinomyces viscosus [8]; 8 µg/mL (≈ 22.8 µM) against Streptococcus sanguinis [10]; more than 128 µg/mL in the experiment with Fusobacterium nucleatum [11]; 4 µg/mL (≈ 11.4 µM) in the experiment on Prevotella intermedia [13]. Also, the MBIC50 in the experiment on Streptococcus mutans [6] worked out at 8 µg/mL.

In the case of `COc1ccc(/C=C/[C@@](C)(/C=C/c2ccc(O)cc2)CCC=C(C)C)cc1`, the Ratio in the experiment on Streptococcus sanguinis [15] came to 2; with Porphyromonas gingivalis [16], 2; with Fusobacterium nucleatum [17], 0.25; in the experiment with Streptococcus mutans [18], 2; in the experiment with Prevotella intermedia [19], 2; in the experiment with Actinomyces viscosus [20], 2. The MIC with Streptococcus sanguinis [1] stood at 2 µg/mL (≈ 5.52 µM); against Streptococcus mutans [3] it was 1 µg/mL (≈ 2.76 µM); against Porphyromonas gingivalis [7] it was 0.5 µg/mL (≈ 1.38 µM); against Fusobacterium nucleatum [11], 8 µg/mL (≈ 22.1 µM); against Actinomyces viscosus [12], 2 µg/mL (≈ 5.52 µM); in the experiment with Prevotella intermedia [13] it was 2 µg/mL (≈ 5.52 µM). In addition, the outcome with Streptococcus mutans [2] and in the experiment with Streptococcus mutans [9] was Active. For the same molecule, the minimum bactericidal concentration (MBC) with Streptococcus mutans [4] turned out to be 2 µg/mL (≈ 5.52 µM); in the experiment on Porphyromonas gingivalis [7], 1 µg/mL (≈ 2.76 µM); against Actinomyces viscosus [8] it was 2 µg/mL (≈ 5.52 µM); with Streptococcus sanguinis [10], 2 µg/mL (≈ 5.52 µM); with Fusobacterium nucleatum [11], 8 µg/mL (≈ 22.1 µM); against Prevotella intermedia [13], 4 µg/mL (≈ 11 µM). Moreover, the Activity in the experiment on Streptococcus mutans [5] is recorded as more than 80%. Besides, the MBIC50 in the experiment with Streptococcus mutans [6] is 2 µg/mL.

`COc1ccc(/C=C/[C@](C)(/C=C/c2ccc(O)cc2)CCC=C(C)C)cc1`: the Ratio in the experiment on Streptococcus sanguinis [15], in the experiment on Porphyromonas gingivalis [16], in the experiment on Fusobacterium nucleatum [17], in the experiment with Streptococcus mutans [18], in the experiment on Prevotella intermedia [19] and in the experiment on Actinomyces viscosus [20] was 2 each time. Moreover, the MIC with Streptococcus sanguinis [1] is 0.5 µg/mL (≈ 1.38 µM); with Streptococcus mutans [3], 0.5 µg/mL (≈ 1.38 µM); against Porphyromonas gingivalis [7] it was 0.25 µg/mL (≈ 0.69 µM); in the experiment on Fusobacterium nucleatum [11] it was 16 µg/mL (≈ 44.1 µM); against Actinomyces viscosus [12] it was 0.5 µg/mL (≈ 1.38 µM); in the experiment on Prevotella intermedia [13] it was 0.5 µg/mL (≈ 1.38 µM). Further, the outcome in the experiment on Streptococcus mutans [2] and in the experiment with Streptococcus mutans [9] was Active. Moreover, the MBC against Streptococcus mutans [4] is 1 µg/mL (≈ 2.76 µM); against Porphyromonas gingivalis [7], 0.5 µg/mL (≈ 1.38 µM); in the experiment on Actinomyces viscosus [8], 1 µg/mL (≈ 2.76 µM); with Streptococcus sanguinis [10], 1 µg/mL (≈ 2.76 µM); in the experiment on Fusobacterium nucleatum [11], 32 µg/mL (≈ 88.3 µM); against Prevotella intermedia [13], 1 µg/mL (≈ 2.76 µM). Further, in the experiment on Streptococcus mutans [5], the Activity is recorded as more than 80%. The MBIC50 in the experiment with Streptococcus mutans [6] was found to be 1 µg/mL.

Source of the values: ChEMBL document CHEMBL1177882, “Novel bisstyryl derivatives of bakuchiol: targeting oral cavity pathogens” (2010).
